Assay outcomes as filed in PubChem BioAssay.
MrgX1 agonist: agonists of human MrgX1 receptor, primary screen, HEK293 cells, Fluo-4 calcium flux; Fluo-4 calcium fluorescence, agonist mode; active compounds read high; Mas-related G-protein coupled receptor member X1 (Homo sapiens), Q96LB2; B-score at 10 µM; actives 0.44% (n = 310,000);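 active = calcium response B-score plate-corrected fluorescence ratio at least 3 library SD, with starting fluorescence B-score inside 5 SD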
Target sequence (Q96LB2 whole entry, looked up): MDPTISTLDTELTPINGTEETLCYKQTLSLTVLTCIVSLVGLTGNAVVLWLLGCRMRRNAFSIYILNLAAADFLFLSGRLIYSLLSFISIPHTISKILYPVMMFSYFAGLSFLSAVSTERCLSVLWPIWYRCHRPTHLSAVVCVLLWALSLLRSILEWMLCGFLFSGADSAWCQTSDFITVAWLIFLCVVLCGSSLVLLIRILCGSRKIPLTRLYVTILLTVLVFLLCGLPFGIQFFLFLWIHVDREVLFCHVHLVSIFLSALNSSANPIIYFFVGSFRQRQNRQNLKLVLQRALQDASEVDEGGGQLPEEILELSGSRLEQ
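Test system: Stable human MrgX1 HEK293 cell line | Schedule: Overnight plating before 1 h dye loading | Read-out basis: Baseline-normalised fluorescence change ratio, B-scored | Detection: Kinetic calcium dye fluorescence, Fluo-4 NW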
Kir21 inh: inhibitors of mouse Kir2.1 inward-rectifier potassium channel; Inward rectifier potassium channel 2 (Mus musculus), P35561; HEK293-Kir2.1, FluxOR thallium flux fluorescence; active compounds read low; B-score at 10 µM; actives 0.85% (n = 310,000);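 active = fluorescence ratio B-score at or below minus 3 SD of library scores, with starting-brightness B-score within 2 SD, cut at about -4.2 in these data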;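 note: channel flux triggered by added potassium and thallium sulfate stimulus; B-score of peak minus minimum fluorescence over baseline after thallium stimulus; more negative B-score means stronger Kir2.1 block with less thallium influx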
Target sequence (P35561 whole entry, looked up): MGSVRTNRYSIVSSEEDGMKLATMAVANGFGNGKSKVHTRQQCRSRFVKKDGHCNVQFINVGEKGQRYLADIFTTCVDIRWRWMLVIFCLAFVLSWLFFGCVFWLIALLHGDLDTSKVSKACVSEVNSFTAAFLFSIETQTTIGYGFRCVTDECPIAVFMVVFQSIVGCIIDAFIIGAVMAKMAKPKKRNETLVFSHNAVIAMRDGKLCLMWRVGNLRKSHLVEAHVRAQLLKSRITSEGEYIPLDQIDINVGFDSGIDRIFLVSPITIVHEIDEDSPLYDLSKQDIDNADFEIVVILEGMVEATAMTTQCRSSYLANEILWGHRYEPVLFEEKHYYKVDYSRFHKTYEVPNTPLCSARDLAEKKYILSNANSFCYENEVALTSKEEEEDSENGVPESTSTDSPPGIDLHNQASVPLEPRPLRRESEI
MrgX1 antag: antagonists of human MrgX1 receptor, primary screen, HEK293 cells, Fluo-4 calcium flux; Mas-related G-protein coupled receptor member X1 (Homo sapiens), Q96LB2; BAM8-22 antagonism; active compounds read low; B-score at 10 µM; actives 1.3% (n = 310,000); AID 588676, 2011;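 active = calcium-response B-score plate-corrected more than 3 library SD below zero, starting fluorescence within 5 deviations, no agonist response on first addition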;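 note: peak minus trough fluorescence over baseline after final BAM8-22 challenge near maximal dose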
MrgX1 allo act: positive allosteric modulators of MrgX1, primary screen, HEK293 cells, Fluo-4 calcium flux; Mas-related G-protein coupled receptor member X1 (Homo sapiens), Q96LB2; FDSS; active compounds read high; B-score at 10 µM; actives 0.63% (n = 310,000);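 active = plate-corrected calcium response at least 3 library SD above typical, normal starting fluorescence, not activating the receptor alone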;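 note: compound read alongside a low EC10 to EC30 dose of BAM8-22 agonist; peak minus trough fluorescence over baseline measured at the second addition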
RGS4 inh: RGS4 inhibitors, primary screen, cell-based, HEK293 M3R inducible RGS4, calcium flux; B-score at 10 µM; Regulator of G-protein signaling 4 (Homo sapiens), P49798; actives 0.45% (n = 310,000); Fluo-4 calcium flux; active compounds read high; triggered by carbachol at its EC20;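 active = B-score, a plate-corrected calcium signal, over three deviations above library mean, with baseline fluorescence within five deviations of library mean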;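 note: RGS4 expression induced by doxycycline in cells with stable M3 receptor; B-score is computed from the integrated fluorescence ratio over baseline after carbachol; higher B-score means a larger calcium signal and so more RGS4 inhibition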
RGS4 act: RGS4 potentiators or activators, primary screen, cell-based, HEK293 M3R inducible RGS4, calcium flux; AID 463111, 2010; carbachol calcium flux Fluo4; active compounds read low; B-score at 10 µM; actives 0.92% (n = 310,000);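 active = B-score of the integrated calcium signal more than 4 SD below the library mean, with starting fluorescence not abnormally high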;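 note: negative B-score means reduced calcium response which marks RGS4 activation or potentiation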
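Detection: kinetic calcium fluorescence imaging with Fluo4-AM dye, 2 µM / Material: HEK293 cells with stable M3R and inducible RGS4 / Schedule: recording 10 s baseline at 1 Hz, 100 s post-agonist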
RGS4 block valid: enhanced carbachol calcium response, M3R/RGS4 cells, RGS4 inhibitor project, cell-based, validation screen, HEK293 M3R/RGS4, calcium flux. actives 65% (n = 1,700). shares compounds with RGS4 inh. calcium response, % at 10 µM. carbachol calcium Fluo-4 fluorescence; carbachol added at its EC20; 0 = buffer wells, 100 = carbachol control;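 active = duplicate-averaged calcium response above the buffer-only control mean plus 5 SD of those controls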;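 note: integrated fluorescence ratio F max minus min over baseline F0; higher response in RGS4-induced cells means RGS4 inhibition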
M3R Ca ctr: carbachol calcium response in non-induced M3R cells, confirmation, counter-screen for RGS4 inhibitor project, cell-based, HEK293 M3R; shares compounds with RGS4 inh; carbachol calcium Fluo-4; submaximal (EC20) carbachol stimulus; buffer wells 0%, carbachol control wells 100%; activity (percent), % at 10 µM; actives 20% (n = 1,900); AID 493000, 2010; call rule not given here;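 note: RGS4 induction absent so cells express M3R without RGS4; higher means more calcium signal and flags a non-specific hit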
RGS4 inh ctr2: signal in non-induced cells without carbachol, RGS4 inhibitor counter-screen. shares compounds with RGS4 inh. HEK293 M3R/RGS4 non-induced, Fluo-4 calcium, no carbachol; normalised: buffer wells 0%, carbachol wells 100%. calcium response (agonist-mode artifact), % at 10 µM. actives 22% (n = 1,900);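 active = duplicate-averaged calcium rise in uninduced cells above buffer wells' mean plus 5 SD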
Of the large screens only hits and unclear results are named; the others gave an inactive call (follow-up assays come after a bar, where shown). The list is not random: actives were taken first. Their share in the collection is about 4.1%.

COc1ccc(C(=O)Nc2cccc3cccnc23)cc1OC	RGS4 inh 4.9 | RGS4 block valid inactive | M3R Ca ctr inactive | RGS4 inh ctr2 inactive
C=CCNc1nnc(SC2CC(=O)N(c3ccc(OCCC)cc3)C2=O)s1 (stereo unspecified)	none | RGS4 block valid inactive | M3R Ca ctr inactive | RGS4 inh ctr2 inactive
CCOCCCNC(=O)CCS(=O)(=O)Cc1ccc(C)cc1	none
CC(C)Oc1cccc(-c2cc(C(=O)N3CCN(S(C)(=O)=O)CC3)c3ccccc3n2)c1	none
Cc1cccc(/C=C/C(=O)c2ccc([N+](=O)[O-])o2)c1	RGS4 inh 6.97 | RGS4 block valid 19.5% | M3R Ca ctr inactive | RGS4 inh ctr2 8.5%
O=C(Nc1ccc2oc(=O)ccc2c1)c1cc([N+](=O)[O-])ccc1N1CCOCC1	none
CCOC(=O)C1CCN(Cc2nc3ccccc3c(=O)n2-c2ccc(OCC)cc2)CC1	RGS4 inh 6.1 (no result: MrgX1 agonist, MrgX1 antag, MrgX1 allo act) | RGS4 block valid 6.5% | M3R Ca ctr inactive | RGS4 inh ctr2 inactive
O=C1Nc2ccccc2/C1=C/C(=O)c1cccs1	RGS4 inh 7.1 | RGS4 block valid 14% | M3R Ca ctr inactive | RGS4 inh ctr2 inactive
COc1ccc(/C=C/C(=O)c2ccc([N+](=O)[O-])o2)cc1	RGS4 inh 10.6 | RGS4 block valid 25.0% | M3R Ca ctr 32.0% | RGS4 inh ctr2 inactive
CCOc1ccc(-n2c(SCC(=O)N3CCC(C(=O)O)CC3)nc3ccccc3c2=O)cc1	none
Cc1noc(NS(=O)(=O)c2ccc(N/C=C\C(=O)c3cccc4ccccc34)cc2)c1C	RGS4 inh 5.92 | RGS4 block valid inactive | M3R Ca ctr inactive | RGS4 inh ctr2 inactive
COCc1nnc(NC(=O)CCc2ccccc2)s1	none | M3R Ca ctr inactive | RGS4 inh ctr2 inactive
O=C(O)CC(C(=O)O)n1nc(-c2ccccc2)cc1-c1ccccc1 (stereo unspecified)	none
Nc1cccc(-c2nc3cc(S(=O)(=O)c4ccc5oc(-c6cccc(N)c6)nc5c4)ccc3o2)c1	none
CCOc1c(Cl)cc(CNc2ccc(N3CCCC3)cc2)cc1OC	RGS4 inh 5.66 (no result: MrgX1 agonist, MrgX1 antag, MrgX1 allo act) | RGS4 block valid 18.5% | M3R Ca ctr inactive | RGS4 inh ctr2 inactive
CCn1c(=N)c(S(=O)(=O)c2ccc(C)cc2)cc2c(=O)n3ccccc3nc21	none
COc1cccc(-c2csc(NC3OC(=O)c4c3ccc(OC)c4OC)n2)c1 (stereo unspecified)	none | M3R Ca ctr inactive | RGS4 inh ctr2 inactive
Cc1ccc(C)c(NC(=S)NCCc2ccc(S(N)(=O)=O)cc2)c1	none
COc1ccc(COC(=O)C2CCN(S(=O)(=O)c3ccc(Cl)cc3)CC2)cc1	none
CCN(c1ccccc1)S(=O)(=O)c1ccc2ccccc2c1	none
O=C(c1cc(=O)[nH]c2ccccc12)N1CCc2ccccc2C1	none
CC(=O)/C=C/n1c(=S)oc2ccccc21	RGS4 inh 10.1 | RGS4 block valid 21.0% | M3R Ca ctr inactive | RGS4 inh ctr2 7.0%
COc1cccc(-c2nc(CS(=O)(=O)CC(=O)NCCCN3CCOCC3)c(C)o2)c1	none
CC(Nc1nc(-c2ccc(F)cc2)cs1)c1nc2cc(Cl)c(N3CCCCC3)cc2n1CCOCCO (stereo unspecified)	none | RGS4 block valid inactive | M3R Ca ctr inactive | RGS4 inh ctr2 inactive
CC(Nc1nc(-c2cccc(Br)c2)cs1)c1nc2cc(Cl)c(N3CCCCC3)cc2n1CCOCCO (stereo unspecified)	RGS4 inh 8.25 | RGS4 block valid 10.0% | M3R Ca ctr inactive | RGS4 inh ctr2 inactive
CCOC(=O)C1CCCN(c2c(C(=O)c3ccccc3)cnc3ccccc23)C1 (stereo unspecified)	none
COC(=O)c1cnn(-c2ccc(C)c(C)c2)c1-n1cccc1	none
FC(F)(F)c1cc(CCN2CCNC[C@H]2Cc2cccc3ccccc23)cc(C(F)(F)F)c1	RGS4 inh 5.1 | RGS4 block valid 7.0% | M3R Ca ctr inactive | RGS4 inh ctr2 inactive
CCOC(=O)C1=C(C)N=C2SC(C(=O)OC)=CC(=O)N2C1c1cccc(OC)c1 (stereo unspecified)	none
O=C(Nc1ccccn1)c1ccc(Cl)c(S(=O)(=O)N2CCCC2)c1	none
CC(C)OP(=O)(OC(C)C)/C(C=O)=N\Nc1ccc([N+](=O)[O-])cc1	RGS4 inh 6.61 | RGS4 block valid 13.0% | M3R Ca ctr inactive | RGS4 inh ctr2 inactive
Cc1cc(Cl)n2c(nc3cc(F)c(F)cc32)c1C#N	RGS4 inh 7.5 (no result: MrgX1 agonist, MrgX1 antag, MrgX1 allo act) | RGS4 block valid 13.0% | M3R Ca ctr inactive | RGS4 inh ctr2 9.5%
COc1cc(C2C(C#N)=C(N)Oc3cc(O)ccc32)cc2c1OCO2 (stereo unspecified)	RGS4 inh 11.8 | RGS4 block valid 29.0% | M3R Ca ctr inactive | RGS4 inh ctr2 inactive
Cc1ccc(Cn2c(=N)n(CC(=O)c3ccccc3)c3ccccc32)cc1	Kir21 inh -8.95, RGS4 inh 5.35 | RGS4 block valid 24.0% | M3R Ca ctr 34.0% | RGS4 inh ctr2 31.0%
Cc1nc(N2C(=O)C(=O)/C(=C(/O)c3ccccc3)C2c2ccco2)sc1C (stereo unspecified)	RGS4 inh 6.39 | RGS4 block valid 8.5% | M3R Ca ctr inactive | RGS4 inh ctr2 inactive
CC(=O)Nc1c(C)cc(S(C)(=O)=O)cc1C	none
CCOc1ccc2nc(SCC(=O)NNC(=O)c3ccco3)c(C)cc2c1	none
COc1ccc(OC)c(S(=O)(=O)N2CCCC(C(=O)N3CCOCC3)C2)c1 (stereo unspecified)	RGS4 inh 4.78 | RGS4 block valid inactive | M3R Ca ctr inactive | RGS4 inh ctr2 inactive
COc1ccc(C(C)=O)cc1COC(=O)Cc1n[nH]c(=O)c2ccccc12	none
CCCCSc1nc2sc3c(c2c(=O)n1-c1ccc(OC)cc1)CCN(C)C3	none (no result: MrgX1 agonist, MrgX1 antag, MrgX1 allo act)
Cc1ccc(NC(=O)CN(C)C(=O)c2cccnc2Nc2cccc(C(F)(F)F)c2)cc1	RGS4 inh 6.8 | RGS4 block valid 18% | M3R Ca ctr inactive | RGS4 inh ctr2 inactive
Cc1c(C(=O)NCc2ccccn2)oc2ccccc12	none
